According to ChEMBL document CHEMBL4428042, “Discovery and Characterization of a Class of Pyrazole Inhibitors of Bacterial Undecaprenyl Pyrophosphate Synthase” (J Med Chem, 2016):
In brackets after ≈: the same amount, converted by molar mass. Activity calls are given as the source filed them. The rule behind the calls is not given here.

How the values were obtained:
[1] = Inhibition of N-terminal FLAG-tagged and C-terminal SBP-tagged Staphylococcus aureus recombination UppS assessed as reduction in IPP condensation to growing prenyl chain by measuring pyrophosphate production incubated for 30 mins
Staphylococcus aureus [2] = assay: Binding affinity to N-terminal FLAG-tagged and C-terminal SBP-tagged Staphylococcus aureus recombinant UppS expressed in Escherichia coli by affinity selection based ELT screen assay
[3] = molecular target: T1, Ditrans,polycis-undecaprenyl-diphosphate synthase ((2E,6E)-farnesyl-diphosphate specific) (Acinetobacter baumannii, UniProt V5VCK8); assay: Inhibition of hexa-histidine tagged Acinetobacter baumannii UppS expressed in Escherichia coli assessed as reduction in IPP condensation to growing prenyl chain by measuring pyrophosphate production
T1 sequence (V5VCK8 whole entry): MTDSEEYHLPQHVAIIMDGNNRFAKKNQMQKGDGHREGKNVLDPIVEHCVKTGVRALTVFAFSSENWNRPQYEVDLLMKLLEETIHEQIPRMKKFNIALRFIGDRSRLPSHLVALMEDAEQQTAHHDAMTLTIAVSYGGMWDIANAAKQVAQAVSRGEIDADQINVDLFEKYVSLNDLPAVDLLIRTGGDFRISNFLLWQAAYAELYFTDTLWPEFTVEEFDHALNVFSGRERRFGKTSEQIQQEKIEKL

[4] = molecular target: T2, Ditrans,polycis-undecaprenyl-diphosphate synthase ((2E,6E)-farnesyl-diphosphate specific) (Klebsiella pneumoniae, UniProt A0A080SPQ8); assay: Inhibition of hexa-histidine tagged Klebsiella pneumoniae UppS expressed in Escherichia coli assessed as reduction in IPP condensation to growing prenyl chain by measuring pyrophosphate production
T2 sequence (A0A080SPQ8 whole entry): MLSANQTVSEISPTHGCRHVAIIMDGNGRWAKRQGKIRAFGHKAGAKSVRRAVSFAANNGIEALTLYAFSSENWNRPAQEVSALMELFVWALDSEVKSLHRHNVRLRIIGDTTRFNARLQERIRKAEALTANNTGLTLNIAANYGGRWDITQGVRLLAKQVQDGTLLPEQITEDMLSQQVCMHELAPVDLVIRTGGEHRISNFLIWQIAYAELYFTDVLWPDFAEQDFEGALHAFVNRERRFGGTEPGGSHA

[5] = molecular target: T3, Ditrans,polycis-undecaprenyl-diphosphate synthase ((2E,6E)-farnesyl-diphosphate specific) (Pseudomonas aeruginosa (strain ATCC 15692 / DSM 22644 / CIP 104116 / JCM14847 / LMG 12228 / 1C / PRS 101 / PAO1), UniProt Q9HXY2); assay: Inhibition of hexa-histidine tagged Pseudomonas aeruginosa UppS expressed in Escherichia coli assessed as reduction in IPP condensation to growing prenyl chain by measuring pyrophosphate production incubated for 30 mins
T3 sequence (Q9HXY2 whole entry): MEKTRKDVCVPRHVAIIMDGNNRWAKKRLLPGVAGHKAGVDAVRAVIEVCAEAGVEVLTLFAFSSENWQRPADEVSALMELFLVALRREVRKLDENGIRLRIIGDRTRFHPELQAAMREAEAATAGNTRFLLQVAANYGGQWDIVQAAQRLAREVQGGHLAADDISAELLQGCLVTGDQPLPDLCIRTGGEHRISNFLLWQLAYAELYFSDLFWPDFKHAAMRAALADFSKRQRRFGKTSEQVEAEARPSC

Staphylococcus aureus [6] = assay: Binding affinity to N-terminal FLAG-tagged and C-terminal SBP-tagged Staphylococcus aureus recombination UppS assessed change in melting temperature at 10 uM by SYPRO Orange based assay
Staphylococcus aureus [7] = assay: Antibacterial activity against Staphylococcus aureus OXFORD incubated for 18 to 24 hrs by broth microdilution method; type: functional
Staphylococcus aureus [8] = assay: Antibacterial activity against Staphylococcus aureus WCUH29 incubated for 18 to 24 hrs by broth microdilution method; type: functional
Streptococcus pneumoniae [9] = assay: Antibacterial activity against Streptococcus pneumoniae 1629 incubated for 18 to 24 hrs by broth microdilution method; type: functional
Streptococcus pneumoniae [10] = assay: Antibacterial activity against Streptococcus pneumoniae Ery2 incubated for 18 to 24 hrs by broth microdilution method; type: functional
Streptococcus pyogenes = assay: Antibacterial activity against Streptococcus pyogenes 1307006P incubated for 18 to 24 hrs by broth microdilution method; type: functional
Moraxella catarrhalis = assay: Antibacterial activity against Moraxella catarrhalis 1502 incubated for 18 to 24 hrs by broth microdilution method; type: functional
Haemophilus influenzae [11] = assay: Antibacterial activity against Haemophilus influenzae H128 incubated for 18 to 24 hrs by broth microdilution method; type: functional
Haemophilus influenzae [12] = assay: Antibacterial activity against Haemophilus influenzae H128 deficient in AcrA incubated for 18 to 24 hrs by broth microdilution method; type: functional
Klebsiella pneumoniae = assay: Antibacterial activity against Klebsiella pneumoniae 1161486a deficient in tolC incubated for 18 to 24 hrs by broth microdilution method; type: functional
Escherichia coli = assay: Antibacterial activity against Escherichia coli 120 deficient in AcrAB incubated for 18 to 24 hrs by broth microdilution method; type: functional
Pseudomonas aeruginosa = assay: Antibacterial activity against Pseudomonas aeruginosa PAO322 deficient in MexA/B/C/D/E/F incubated for 18 to 24 hrs by broth microdilution method; type: functional
Acinetobacter baumannii = assay: Antibacterial activity against Acinetobacter baumannii ACM1010 incubated for 18 to 24 hrs by broth microdilution method; type: functional
Staphylococcus aureus [13] = assay: Antibacterial activity against Staphylococcus aureus RN4220 transfected with pYH4 in absence of anhydrotetracycline incubated for 18 to 24 hrs by broth microdilution method; type: functional
Staphylococcus aureus [14] = assay: Antibacterial activity against Staphylococcus aureus RN4220 transfected with pYH4 in presence of anhydrotetracycline incubated for 18 to 24 hrs by broth microdilution method; type: functional
Staphylococcus aureus [15] = assay: Antibacterial activity against Staphylococcus aureus RN4220 transfected with pYH4-UppS in absence of anhydrotetracycline incubated for 18 to 24 hrs by broth microdilution method; type: functional
Staphylococcus aureus [16] = assay: Antibacterial activity against Staphylococcus aureus RN4220 transfected with pYH4-UppS in presence of anhydrotetracycline incubated for 18 to 24 hrs by broth microdilution method; type: functional
Outline: (§1)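 S. aureus strain carrying an inducible uppS over-expression plasmid, with anhydrotetracycline inducer at 0.1 µg/mL. MIC was compared with the un-induced system and with a plasmid vector control strain.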

Staphylococcus aureus [17] = assay: Antibacterial activity against Staphylococcus aureus RN4220 expressing wild type UppS incubated for 18 to 24 hrs by broth microdilution method; type: functional
Staphylococcus aureus [18] = assay: Antibacterial activity against Staphylococcus aureus RN4220 expressing UppS F103L mutant incubated for 18 to 24 hrs by broth microdilution method; type: functional
Outline: (§2)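 S. aureus resistant mutants were isolated from the wild-type laboratory strain in the presence of the pyrazole UppS inhibitor and then tested for MIC.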

Staphylococcus aureus [19] = assay: Antibacterial activity against Staphylococcus aureus RN4220 expressing UppS F148L mutant incubated for 18 to 24 hrs by broth microdilution method; type: functional; outline: as §2
[20] = Cytotoxicity against mouse L5178Y TK+/- suspension cells incubated for 72 hrs by Cell-titer-Glo reagent based assay; conditions: read-out: TC50
Staphylococcus aureus [21] = assay: Resistance index, ratio of MIC for antibacterial activity against Staphylococcus aureus RN4220 transfected with pYH4-UppS in presence of anhydrotetracycline to MIC for antibacterial activity against Staphylococcus aureus RN4220 transfected with pYH4-UppS in absence of anhydrotetracycline; type: functional; outline: as §1

SMILES | IC50 [1] [µM] | Activity (Staphylococcus aureus [2]) | IC50 [3] [µM] | IC50 [4] [µM] | IC50 [5] [µM] | ΔTm (Staphylococcus aureus [6]) [°C] | MIC (Staphylococcus aureus [7]) [µg/mL] | MIC (Staphylococcus aureus [8]) [µg/mL] | MIC (Streptococcus pneumoniae [9]) [µg/mL] | MIC (Streptococcus pneumoniae [10]) [µg/mL] | MIC (Streptococcus pyogenes) [µg/mL] | MIC (Moraxella catarrhalis) [µg/mL] | MIC (Haemophilus influenzae [11]) [µg/mL] | MIC (Haemophilus influenzae [12]) [µg/mL] | MIC (Klebsiella pneumoniae) [µg/mL] | MIC (Escherichia coli) [µg/mL] | MIC (Pseudomonas aeruginosa) [µg/mL] | MIC (Acinetobacter baumannii) [µg/mL] | MIC (Staphylococcus aureus [13]) [µg/mL] | MIC (Staphylococcus aureus [14]) [µg/mL] | also measured
CC(C)Oc1ccc(CN(CCC(N)=O)C(=O)c2cnn(Cc3ccccc3)c2-c2ccc3sccc3c2)cc1 | 0.19 | Active | > 100 | > 100 | > 100 | 8 | 8 (≈ 14.5 µM) | 4 to 8 (≈ 7.24 to 14.5 µM) | 32 to 64 (≈ 57.9 to 116 µM) | 32 to 64 (≈ 57.9 to 116 µM) | 64 (≈ 116 µM) | 8 to 16 (≈ 14.5 to 28.9 µM) | > 128 | 8 to 16 (≈ 14.5 to 28.9 µM) | > 128 | > 128 | > 128 | > 128 | 8 (≈ 14.5 µM) | 8 | MIC (Staphylococcus aureus [15]): 32 µg/mL (≈ 57.9 µM); MIC (Staphylococcus aureus [16]): 64 µg/mL; MIC (Staphylococcus aureus [17]): 8 µg/mL (≈ 14.5 µM); MIC (Staphylococcus aureus [18]): 64 µg/mL (≈ 116 µM); MIC (Staphylococcus aureus [19]): 64 µg/mL (≈ 116 µM); CC50 at 72 h [20]: 25 µM; Ratio (Staphylococcus aureus [21]): 2
Cc1ccc(-c2c(C(=O)N(CCC(N)=O)Cc3ccc(OC(C)C)cc3)cnn2Cc2ccccc2)cc1 | 0.97 | Active | > 100 | > 100 | > 100 | 11 | 32 to 64 (≈ 62.7 to 125 µM) | 32 to 64 (≈ 62.7 to 125 µM) | 128 (≈ 251 µM) | 128 (≈ 251 µM) | 128 (≈ 251 µM) | 32 (≈ 62.7 µM) | > 128 | 32 (≈ 62.7 µM) | > 128 | > 128 | > 128 | > 128 | 64 (≈ 125 µM) | 32 | MIC (Staphylococcus aureus [15]): 128 µg/mL (≈ 251 µM); MIC (Staphylococcus aureus [16]): > 128 µg/mL; CC50 at 72 h [20]: 100 µM
O=C(O)c1cn(C2CC2)c2cc(N3CCNCC3)c(F)cc2c1=O [CIPROFLOXACIN] |  |  |  |  |  |  |  | 0.5 (≈ 1.51 µM) | 0.25 (≈ 0.754 µM) | 2 (≈ 6.04 µM) | 0.5 (≈ 1.51 µM) | 0.03 (≈ 0.0905 µM) | ≤ 0.008 | ≤ 0.008 | ≤ 0.008 | ≤ 0.008 | ≤ 0.008 | > 8 |  |  | 
C[C@@H](O)[C@H]1C(=O)N2C(C(=O)O)=C(S[C@@H]3CN[C@H](C(=O)N(C)C)C3)[C@H](C)[C@H]12 [MEROPENEM] |  |  |  |  |  |  | 0.125 (≈ 0.326 µM) | 2 (≈ 5.22 µM) | 0.016 (≈ 0.0417 µM) | 0.016 (≈ 0.0417 µM) | ≤ 0.008 | ≤ 0.008 | 0.125 (≈ 0.326 µM) | 0.125 (≈ 0.326 µM) | 0.03 (≈ 0.0782 µM) | 0.03 (≈ 0.0782 µM) | 0.5 (≈ 1.3 µM) | 0.5 (≈ 1.3 µM) |  |  | 
